# Molecular target: T1, recombinant human TDP2 (Homo sapiens, UniProt O95551)
# T1 sequence (O95551 1-362): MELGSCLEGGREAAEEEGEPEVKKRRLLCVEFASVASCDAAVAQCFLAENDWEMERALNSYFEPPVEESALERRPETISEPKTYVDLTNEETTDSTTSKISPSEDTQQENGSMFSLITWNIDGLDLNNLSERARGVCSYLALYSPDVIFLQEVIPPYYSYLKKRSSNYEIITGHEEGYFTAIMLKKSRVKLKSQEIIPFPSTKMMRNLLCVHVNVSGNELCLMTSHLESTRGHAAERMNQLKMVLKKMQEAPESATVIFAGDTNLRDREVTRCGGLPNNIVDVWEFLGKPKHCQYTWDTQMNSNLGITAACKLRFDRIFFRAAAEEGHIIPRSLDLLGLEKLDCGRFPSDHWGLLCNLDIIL
# Assay: Recombinant TDP2 assay
# Assay type: biochemical
# Settings: not given
# Outline: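 Human recombinant TDP2 (25 pM) with 1 nM 18-mer 5'-phosphotyrosyl ssDNA, 3'-α32P-cordycepin-labelled. Reaction ran 15 min at room temperature in Tris-HCl pH 7.5, KCl, MgCl2, EDTA, DTT, BSA and Tween 20. Stopped with formamide loading buffer, then 16% denaturing PAGE and phosphorimaging densitometry of product. […] IC50 is 50% enzyme inhibition.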
row,IC50,Compound
1,8.7 ± 0.54 µM,"O=C(OCCc1cccc(F)c1)c1noc2c1C(=O)c1cccnc1C2=O [Compound 61, 3-Fluorophenethyl 4,9-dioxo-4,9-dihydroisoxazolo[4,5-g]quinoline-3-carboxylate]"
2,37 ± 7 µM,"CCOC(=O)c1c(C)oc2c1C(=O)c1nc(N(C)C)ccc1C2=O [Compound 23, Ethyl-6-(dimethylamino)-2-methyl-4,9-dioxo-4,9-dihydrofuro[2,3-g]quinoline-3-carboxylate]"
3,> 111 µM,"CCOC(=O)c1c(C)oc2c1C(=O)c1nc(-c3ccc(OC)cc3)ccc1C2=O [Compound 27, Ethyl6-(4-methoxyphenyl)-2-methyl-4,9-dioxo-4,9-dihydrofuro[2,3-g]quinoline-3-carboxylate]"
4,> 111 µM,"CCOC(=O)c1c(C)oc2c1C(=O)c1ccc(N(C)C)nc1C2=O [Compound 30, Ethyl-7-(dimethylamino)-2-methyl-4,9-dioxo-4,9-dihydrofuro[3,2-g]quinoline-3-carboxylate]"
5,32 ± 3.2 µM,"CCOC(=O)c1c(C)oc2c1C(=O)c1cnccc1C2=O [Compound 12, Ethyl 2-methyl-4,9-dioxo-4,9-dihydrofuro[2,3-g]isoquinoline-3-carboxylate]"
6,> 111 µM,"CCOC(=O)c1c(C(C)C)oc2c1C(=O)c1cccnc1C2=O [Compound 40, Ethyl 2-isopropyl-4,9-dioxo-4,9-dihydrofuro[3,2-g]quinoline-3-carboxylate]"
7,31 ± 6.4 µM,"CCOC(=O)c1c(CN2CCSCC2)oc2c1C(=O)c1ncccc1C2=O [Compound 47, Ethyl 4,9-dioxo-2-(thiomorpholinomethyl)-4,9-dihydrofuro[2,3-g]quinoline3-carboxylate]"
8,3.3 ± 0.65 µM,"CC(C)(C)OC(=O)c1noc2c1C(=O)c1cccnc1C2=O [Compound 55, Tert-butyl 4,9-dioxo-4,9-dihydroisoxazolo[4,5-g]quinoline-3-carboxylate]"
9,14 ± 2.9 µM,"O=C(OCC(F)(F)F)c1noc2c1C(=O)c1cccnc1C2=O [Compound 59, 2,2,2-Trifluoroethyl 4,9-dioxo-4,9-dihydroisoxazolo[4,5-g]quinoline-3-carboxylate]"
10,> 111 µM,"CCOC(=O)c1c(C)oc2c1C(=O)c1nc(-c3ccco3)ccc1C2=O [Compound 28, Ethyl-6-(furan-2-yl)-2-methyl-4,9-dioxo-4,9-dihydrofuro[2,3-g]quinoline-3-carboxylate]"

# More lines, now with the values behind:
row,Compound,IC50
1,"CCOC(=O)c1ccnc2c1C(=O)c1oc(C)c(C(=O)OCC)c1C2=O [Compound 35, Diethyl-2-methyl-4,9-dioxo-4,9-dihydrofuro[2,3-g]quinoline-3,8-dicarboxylate]",69 ± 3.1 µM
2,"CCOC(=O)c1c(C)oc2c1C(=O)c1ccc(Cl)nc1C2=O [Compound 20, Ethyl-7-chloro-2-methyl-4,9-dioxo-4,9-dihydrofuro[3,2-g]quinoline-3-carboxylate]",> 111 µM
3,"N#Cc1ccc(-c2noc3c2C(=O)c2cccnc2C3=O)c(F)c1 [Compound 71, 4-(4,9-Dioxo-4,9-dihydroisoxazolo[4,5-g]quinolin-3-yl)-3-fluorobenzonitrile]",0.74 ± 0.25 µM
4,"CCOC(=O)c1noc2c1C(=O)c1cnccc1C2=O [Compound 50, Ethyl-4,9-dioxo-4,9-dihydroisoxazolo[5,4-g]isoquinoline-3-carboxylate]",5.4 ± 0.8 µM
5,"CCOC(=O)c1c(C)oc2c1C(=O)c1ccncc1C2=O [Compound 13, Ethyl 2-methyl-4,9-dioxo-4,9-dihydrofuro[3,2-g]isoquinoline-3-carboxylate]",> 111 µM
6,"CC(C)(C)OC(=O)c1noc2c1C(=O)c1ncccc1C2=O [Compound 54, Tert-butyl 4,9-dioxo-4,9-dihydroisoxazolo[5,4-g]quinoline-3-carboxylate]",3.1 ± 0.43 µM
7,"CCOC(=O)c1c(-c2ccccc2)oc2c1C(=O)c1cccnc1C2=O [Compound 42, Ethyl 4,9-dioxo-2-phenyl-4,9-dihydrofuro[3,2-g]quinoline-3-carboxylate]",47 ± 24 µM
8,"CCOC(=O)c1c(C)oc2c1C(=O)c1ccc(N3CCCCC3)nc1C2=O [Compound 31, Ethyl-2-methyl-4,9-dioxo-7-(piperidin-1-yl)-4,9-dihydrofuro[3,2-g]quinoline-3-carboxylate]",> 111 µM
9,"CCOC(=O)c1c(C)oc2c1C(=O)c1nccc(CC)c1C2=O [Compound 36, Ethyl-8-ethyl-2-methyl-4,9-dioxo-4,9-dihydrofuro[2,3-g]quinoline-3-carboxylate]",28 ± 1.3 µM
10,"C#CCN(C)c1ccc2c(n1)C(=O)c1c(oc(C)c1C(=O)OCC)C2=O [Compound 26, Ethyl-2-methyl-6-(methyl(prop-2-yn-1-yl)amino)-4,9-dioxo-4,9-dihydrofuro[2,3-g]quinoline-3-carboxylate]",> 111 µM
11,"CCOC(=O)c1c(C)oc2c1C(=O)c1nc(N3CCN(C)CC3)ccc1C2=O [Compound 25, Ethyl-2-methyl-6-(4-methylpiperazin-1-yl)-4,9-dioxo-4,9-dihydrofuro[2,3-g]quinoline-3-carboxylate]",> 111 µM
12,"N#CCCOC(=O)c1noc2c1C(=O)c1cccnc1C2=O [Compound 60, 2-Cyanoethyl 4,9-dioxo-4,9-dihydroisoxazolo[4,5-g]quinoline-3-carboxylate]",10 ± 1.48 µM
13,"CCOC(=O)c1c(-c2ccccc2)oc2c1C(=O)c1ncccc1C2=O [Compound 41, Ethyl 4,9-dioxo-2-phenyl-4,9-dihydrofuro[2,3-g]quinoline-3-carboxylate]",28 ± 6.4 µM
14,"CCOC(=O)c1c(C)oc2c1C(=O)c1ccc(C)nc1C2=O [Compound 22, Ethyl-2,7-dimethyl-4,9-dioxo-4,9-dihydrofuro[3,2-g]quinoline-3-Carboxylate]",> 111 µM
15,"O=C(OCCc1ccc([N+](=O)[O-])cc1)c1noc2c1C(=O)c1cccnc1C2=O [Compound 62, 4-Nitrophenethyl 4,9-dioxo-4,9-dihydroisoxazolo[4,5-g]quinoline-3-carboxylate]",11 ± 3.8 µM
16,"O=C1c2ncccc2C(=O)c2c(COc3ccccc3)noc21 [Compound 65, 3-(Phenoxymethyl) isoxazolo[4,5-g]quinoline-4,9-dione]",0.82 ± 0.28 µM
17,"CCOC(=O)c1c(CN2CCN(C(C)=O)CC2)oc2c1C(=O)c1ncccc1C2=O [Compound 45, Ethyl 2-((4-acetylpiperazin-1-yl)methyl)-4,9-dioxo-4,9-dihydrofuro[2,3-g]qui noline-3-carboxylate]",31 ± 4.2 µM
18,"CCOC(=O)c1c(C)oc2c1C(=O)c1ccccc1C2=O [Compound 11, Ethyl 2-methyl-4,9-dioxo-4,9-dihydronaphtho[2,3-b]furan-3-carboxylate]",> 111 µM

# Same assay, conditions: read-out: TDP2 inhibitory activity IC50; mean ± SD from at least three independent experiments; recombinant TDP2
row,IC50,Compound
1,37 ± 2 µM,"Ethyl 2-isopropyl-4,9-dioxo-4,9-dihydrofuro[2,3-g]quinoline-3-carboxylate [Compound 37]"
2,20 ± 0.18 µM,"O=C(OCCOC12CC3CC(CC(C3)C1)C2)c1noc2c1C(=O)c1cccnc1C2=O [Compound 63, 2-(((3 s,5s,7s)-Adamantan-1-yl)oxy)ethyl 4,9-dioxo-4,9-dihydroisoxazolo[4,5-g]quinoline-3-carboxylate]"
3,0.94 ± 0.24 µM,"O=C1c2ncccc2C(=O)c2c(COc3ccccc3Cl)noc21 [Compound 66, 3-((2-Chlorophenoxy)methyl)isoxazolo[4,5-g]quinoline-4,9-dione]"
4,9.3 ± 2.7 µM,"CCOC(=O)c1noc2c1C(=O)c1nccnc1C2=O [Compound 52, Ethyl-4,9-dioxo-4,9-dihydroisoxazolo[4,5-g]quinoxaline-3-carboxylate]"

# — publication PMC9893515 (Bioorganic chemistry, 2021)
